For assay [1], the species on record is Cavia porcellus. As to the kind of experiment: Inotropic effect in electrically driven left atrium from reserpine-treated guinea pig at the concentration of 10 e-5 M. It counts as functional, Cardiac atrium. Summed up:
(§1)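 Atria from reserpine-pretreated guinea pigs (2 mg/kg ip, 48 and 24 h), tyramine-unresponsive only. Left atrium loaded 0.5 g, paced at 1.5 Hz with 3-ms square pulses at 10–20% above threshold. Equilibrated 90 min. Agents added cumulatively, 5 min per concentration. Isometric developed tension expressed as % increase over control.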

For assay [2], the species on record is Cavia porcellus. As to the kind of experiment: Inotropic effect in electrically driven left atrium from reserpine-treated guinea pig at the concentration of 2 x 10 e-3 M. It counts as functional, Cardiac atrium. In a few lines:
as §1

The species named for assay [3] is Cavia porcellus. Nature of the assay: Inotropic effect in electrically driven left atrium from reserpine-treated guinea pig without 8-phenyl theophylline at the concentration of 2 x 10 e-3 M. Type of assay: functional, Cardiac atrium. In a few lines:
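Paced left atrium from reserpine-pretreated, tyramine-unresponsive guinea pigs (0.5 g load, 1.5 Hz, 3-ms pulses). Cumulative additions of agent, 5 min each, with no 8-phenyltheophylline present. Developed tension as % increase over control. Mean ± SEM of six assays from six experiments; Student's t test against the 8-phenyltheophylline-treated preparations.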

Assay [4] is filed under the species Cavia porcellus. As to the kind of experiment: Inotropic response in electrically driven left atrium from reserpine-treated guinea pig without ADA at the concentration of 5 x 10 e-4 M. Type of assay: functional, Cardiac atrium. Summed up: (§2)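 Control arm: electrically driven left atrium (1.5 Hz, 3-ms pulses, 0.5 g load) from guinea pigs given reserpine 2 mg/kg ip at 48 and 24 h, tyramine-unresponsive; no adenosine deaminase. Cumulative additions after 90 min equilibration, 5 min per concentration. Isometric developed tension, % over control; six assays from six experiments.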

For assay [5], the species on record is Cavia porcellus. As to the kind of experiment: Inotropic response in electrically driven left atrium from reserpine-treated guinea pig with 8-phenyl theophylline (10 e-5) at the concentration of 10 e-5 M. It counts as functional, Cardiac atrium. In a few lines:
(§3)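 Guinea pigs pretreated with reserpine 2 mg/kg ip at 48 and 24 h before sacrifice; atria unresponsive to tyramine 2 μg/mL used. Left atrium paced at 1.5 Hz (3-ms square pulses, 10–20% above threshold, 0.5 g load). 8-Phenyltheophylline 10 μM preincubated 20 min after 90 min equilibration, then agents added cumulatively, 5 min each. Isometric developed tension as % over control; six assays from six experiments.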

Assay [6] is filed under the species Cavia porcellus. Nature of the assay: Inotropic response in electrically driven left atrium from reserpine-treated guinea pig with 8-phenyl theophylline (10 e-5)at the concentration of 10 e-3 M. It counts as functional, Cardiac atrium. In a few lines: as §3
Assay [7] is filed under the species Cavia porcellus. As to the kind of experiment: Inotropic response in electrically driven left atrium from reserpine-treated guinea pig with 8-phenyl theophylline (10 e-5)at the concentration of 10 e-4 M. It counts as functional, Cardiac atrium. In a few lines:
as §3

The species named for assay [8] is Cavia porcellus. Nature of the assay: Inotropic response in electrically driven left atrium from reserpine-treated guinea pig with 8-phenyl theophylline (10 e-5)at the concentration of 2 x 10 e-3 M. It counts as functional, Cardiac atrium. In a few lines:
as §3

Assay [9] is filed under the species Cavia porcellus. Nature of the assay: Inotropic response in electrically driven left atrium from reserpine-treated guinea pig with 8-phenyl theophylline (10 e-5)at the concentration of 5 x 10 e-4 M. Type of assay: functional, Cardiac atrium. Summed up:
as §3

The species named for assay [10] is Cavia porcellus. Nature of the assay: Inotropic response in electrically driven left atrium from reserpine-treated guinea pig with 8-phenyl theophylline (10 e-5)at the concentration of 5 x 10 e-5 M. It counts as functional, Cardiac atrium. Summed up: as §3
For assay [11], the species on record is Cavia porcellus. As to the kind of experiment: Inotropic response in electrically driven left atrium from reserpine-treated guinea pig with ADA (2 units/ml) at the concentration of 10 e-5 M. Type of assay: functional, Cardiac atrium. Summed up:
(§4)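 Reserpinized guinea pigs (2 mg/kg ip, 48 and 24 h before death), tyramine-unresponsive atria. Electrically driven left atrium (1.5 Hz, 3-ms pulses, 0.5 g load) preincubated 20 min with adenosine deaminase after 90 min equilibration. Agents added cumulatively, 5 min per concentration. Developed tension recorded isometrically, % increase over control or % inhibition; six assays from six experiments, Student's t test.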

The species entered for assay [12] is Cavia porcellus. Nature of the assay: Inotropic response in electrically driven left atrium from reserpine-treated guinea pig without VER at the concentration of 10 e-4 M. Type of assay: functional, Cardiac atrium. In a few lines: (§5)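 Control arm without verapamil: left atrium from reserpinized guinea pigs (2 mg/kg ip, 48 and 24 h before), tyramine-unresponsive, paced at 1.5 Hz (3-ms pulses). Agents added cumulatively after 90 min equilibration, recorded 5 min each. Isometric developed tension as % increase over control; seven assays from seven experiments.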

The species named for assay [13] is Cavia porcellus. As to the kind of experiment: Inotropic response in electrically driven left atrium from reserpine-treated guinea pig without VER at the concentration of 5 x 10 e-5 M. Type of assay: functional, Cardiac atrium. In a few lines: as §5
For assay [14], the species on record is Cavia porcellus. As to the kind of experiment: Inotropic response in electrically driven left atrium from reserpine-treated guinea pig with ADA (2 units/ml) at the concentration of 2 x 10 e-3 M. It counts as functional, Cardiac atrium. In a few lines:
as §4

Assay [15] is filed under the species Cavia porcellus. As to the kind of experiment: Inotropic response in electrically driven left atrium from reserpine-treated guinea pig with VER (10 e-7) at the concentration of 5 x 10 e-4 M. It counts as functional, Cardiac atrium. In a few lines: (§6)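 Left atrium from reserpine-treated guinea pigs (2 mg/kg ip, 48 and 24 h prior; tyramine 2 μg/mL check), paced at 1.5 Hz with 3-ms pulses. Verapamil 0.1 μM added 10 min before cumulative agent additions (5 min each), after 90 min equilibration. Isometric developed tension as % increase over control; seven assays from seven experiments.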

Assay [16] is filed under the species Cavia porcellus. Nature of the assay: Inotropic response in electrically driven left atrium from reserpine-treated guinea pig with VER (10 e-7) at the concentration of 5 x10 e-5 M. Type of assay: functional, Cardiac atrium. Summed up: as §6
The species entered for assay [17] is Cavia porcellus. Nature of the assay: Inotropic response in electrically driven left atrium from reserpine-treated guinea pig without ADA at the concentration of 2 x 10 e-3 M. It counts as functional, Cardiac atrium. Summed up:
as §2

For assay [18], the species on record is Cavia porcellus. Nature of the assay: Effect on contractile force of spontaneously beating atria from reserpine treated guinea pigs at the concentration of 5x 10 e-5 M. Type of assay: functional.
For assay [19], the species on record is Cavia porcellus. As to the kind of experiment: Inotropic response in electrically driven left atrium from reserpine-treated guinea pig with 8-pH (10 e-5)at the concentration of 10 e-3 M. It counts as functional, Cardiac atrium. In a few lines: as §3
The species named for assay [20] is Cavia porcellus. As to the kind of experiment: Inotropic response in electrically driven left atrium from reserpine-treated guinea pig with 8-pH (10 e-5)at the concentration of 10 e-5 M. It counts as functional, Cardiac atrium. Summed up: as §3
The species entered for assay [21] is Cavia porcellus. Nature of the assay: Inotropic response in electrically driven left atrium from reserpine-treated guinea pig with 8-pH (10 e-5)at the concentration of 2 x 10 e-3 M. Type of assay: functional, Cardiac atrium. In a few lines: as §3
The species entered for assay [22] is Cavia porcellus. As to the kind of experiment: Inotropic response in electrically driven left atrium from reserpine-treated guinea pig with 8-pH (10 e-5)at the concentration of 5 x 10 e-4 M. It counts as functional, Cardiac atrium. Summed up:
as §3

Assay [23] is filed under the species Cavia porcellus. Nature of the assay: Inotropic response in electrically driven left atrium from reserpine-treated guinea pig with 8-pH (10 e-5)at the concentration of 5 x 10 e-5 M. It counts as functional, Cardiac atrium. Summed up:
as §3

For assay [24], the species on record is Cavia porcellus. As to the kind of experiment: Inotropic response in electrically driven left atrium from reserpine-treated guinea pig with 8-pH (10 e-5)at the concentration of 10 e-4 M. It counts as functional, Cardiac atrium. In a few lines: as §3
Assay [25] is filed under the species Cavia porcellus. Nature of the assay: Inotropic response in electrically driven left atrium from reserpine-treated guinea pig with ADA (2 units/ml) at the concentration of 10 e-5 M (% inhibition of contractile response) (p<0.001). It counts as functional, Cardiac atrium.

SMILES strings stand for the structures.

Among the data in ChEMBL document CHEMBL1126775, “A pharmacological, crystallographic, and quantum chemical study of new inotropic agents” (J Med Chem, 1993) are Increase values, retold here.

For the molecule `CC1CC(=O)c2ccc(O)nc2C1` (stereo not given), the Increase in assay [1] is 6.31%; in [2], 93.66%; in assay [3] it was 87.6%; in assay [4], 36.16%; in assay [5] it was 0.29%; in assay [6], 25.45%. Further, the Increase in [7] came to 8.67%; in assay [8], 52.56%; in assay [9] it was 15.18%; in assay [10] it was 3.95%; in assay [11], 2.48%; in assay [12], 17.96%. Besides, the Increase in assay [13] was 11.6%; in [14], 39.98%; in assay [15] it was 14.7%; in assay [16], 2.45%; in [17], 67.12%; in [18], 18.88%.
Regarding `CC(=O)c1cc(C#N)c(O)nc1C`, the Increase in assay [1] is 12.64%; in assay [2] it was 67.13%; in assay [3], 62.73%; in [19], 50.44%; in assay [20], 7.75%; in assay [21] it was 58.97%. In addition, the Increase in [22] was 40.37%; in assay [23] it was 11.59%; in assay [12], 37.34%; in assay [13], 28.29%; in assay [24], 23.03%; in assay [25] it was 3.42%. In addition, the Increase in assay [14] is reported as 80.21%; in assay [15], 55.47%; in [16] it was 19.5%; in [17], 84.6%; in assay [18], 27.64%.
